Substrate: Nc1nc2[nH]cnc2c(=O)[nH]1
Experiment: Activity at GDA by colorimetric assay
In short: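 Purified rabbit liver guanine deaminase, 8 × 10^-3 U, incubated with guanine at 2, 5, 7, 10, 12, 15, 17 and 20 µM plus inhibitor at 8 or 20 µM. Run in TBS (25 mM Tris-HCl, 137 mM NaCl, 2.7 mM KCl) at pH 7.4 and 25 °C. Guanine hydrolysis followed as OD change at 245 nm. Kinetic constants taken from Lineweaver–Burk plots (1/V vs 1/S).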

B1: Guanine deaminase (Homo sapiens), Q9Y2T3 (protein)
chain: MCAAQMPPLAHIFRGTFVHSTWTCPMEVLRDHLLGVSDSGKIVFLEEASQQEKLAKEWCFKPCEIRELSHHEFFMPGLVDTHIHASQYSFAGSSIDLPLLEWLTKYTFPAEHRFQNIDFAEEVYTRVVRRTLKNGTTTACYFATIHTDSSLLLADITDKFGQRAFVGKVCMDLNDTFPEYKETTEESIKETERFVSEMLQKNYSRVKPIVTPRFSLSCSETLMGELGNIAKTRDLHIQSHISENRDEVEAVKNLYPSYKNYTSVYDKNNLLTNKTVMAHGCYLSAEELNVFHERGASIAHCPNSNLSLSSGFLNVLEVLKHEVKIGLGTDVAGGYSYSMLDAIRRAVMVSNILLINKVNEKSLTLKEVFRLATLGGSQALGLDGEIGNFEVGKEFDAILINPKASDSPIDLFYGDFFGDISEAVIQKFLYLGDDRNIEEVYVGGKQVVPFSSSV
Q: For B1, which Km is on record?
A: The Km was 11.2 µM.
